These results are taken from PMC5569452 (Iranian Journal of Basic Medical Sciences, 2017).

The structures appear in SMILES notation. Structures can show the parent of a compound that is named as a salt.

The subject of assay [1] is isolated rat atria. Kind of assay: Spontaneously beating isolated rat atria, atria contraction rate. As to conditions: for ACR increase, percentage over the base line: compound alone, 100 μM; for isoprenaline-induced ACR in presence of compound: isoprenaline 10^-6 M + compound 10^-4 M. Put shortly:
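Male Wistar rats (250-350 g) given reserpine 5 mg/kg i.p. 24 hr before euthanasia; thiopental 80 mg/kg i.p. anaesthesia. Whole atria hung at ~0.5 g resting tension in Krebs-Henseleit (95% O2/5% CO2, 37 °C, pH 7.4), equilibrated 30 min. Solvent or test compound (10 or 100 μM) added; after 20 min, cumulative isoprenaline. Contractions counted per minute; % increase over baseline; mean ± SEM, 5-6 experiments.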

Assay [2] concerns isolated rat atria. The assay can be described thus: Spontaneously beating isolated rat atria, atria contraction force.
A further assay has as its target PDE3A (Homo sapiens, UniProt Q14432). Kind of assay: PDE assay kit. The class given is biochemical.
Where [3] appears, read: Cont: solvent + 1 μM isoprenaline (isoprenaline alone).
Setting [4] is: compound 100 μM, cumulative isoprenaline.

Sequence of PDE3A (Q14432 whole entry): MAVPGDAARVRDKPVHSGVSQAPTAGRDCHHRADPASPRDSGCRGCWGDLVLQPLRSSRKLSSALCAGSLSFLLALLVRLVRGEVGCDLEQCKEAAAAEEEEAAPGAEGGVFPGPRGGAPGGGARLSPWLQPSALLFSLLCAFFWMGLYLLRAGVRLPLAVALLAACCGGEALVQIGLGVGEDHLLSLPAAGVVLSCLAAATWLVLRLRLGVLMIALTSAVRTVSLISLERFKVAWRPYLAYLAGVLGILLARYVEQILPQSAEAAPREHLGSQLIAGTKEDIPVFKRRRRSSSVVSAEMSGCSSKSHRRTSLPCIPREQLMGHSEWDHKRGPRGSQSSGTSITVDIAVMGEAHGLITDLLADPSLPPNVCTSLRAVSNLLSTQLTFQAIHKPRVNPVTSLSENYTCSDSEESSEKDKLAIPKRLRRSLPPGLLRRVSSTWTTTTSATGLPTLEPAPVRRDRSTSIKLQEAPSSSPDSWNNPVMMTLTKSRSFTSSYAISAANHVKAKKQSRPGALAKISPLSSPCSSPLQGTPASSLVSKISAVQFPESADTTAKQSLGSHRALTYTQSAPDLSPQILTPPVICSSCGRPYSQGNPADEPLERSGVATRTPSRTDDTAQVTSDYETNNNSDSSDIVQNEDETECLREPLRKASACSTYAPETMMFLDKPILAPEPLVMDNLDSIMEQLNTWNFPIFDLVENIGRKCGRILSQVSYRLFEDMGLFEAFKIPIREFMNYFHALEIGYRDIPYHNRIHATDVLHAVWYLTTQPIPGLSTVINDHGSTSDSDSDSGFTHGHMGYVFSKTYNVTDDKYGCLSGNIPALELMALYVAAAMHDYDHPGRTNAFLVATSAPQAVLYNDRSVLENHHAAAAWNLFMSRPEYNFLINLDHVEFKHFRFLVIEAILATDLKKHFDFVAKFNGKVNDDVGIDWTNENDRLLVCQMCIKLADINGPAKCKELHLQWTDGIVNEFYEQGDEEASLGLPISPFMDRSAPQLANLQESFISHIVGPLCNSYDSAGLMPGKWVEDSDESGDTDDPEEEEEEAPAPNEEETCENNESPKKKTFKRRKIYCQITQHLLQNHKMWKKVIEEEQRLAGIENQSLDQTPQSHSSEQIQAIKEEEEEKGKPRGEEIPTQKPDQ

Turning to `CN(C(=O)CCCOc1ccc2[nH]c(=O)ccc2c1)C1CCCCC1` [cilostamide, 4-(1,2-dihydro-2-oxoquinolin-6-hydroxy)-N-cyclohexyl-N-methylbutanamide], in the assay on isolated rat atria [1], the “ACR increase, percentage over the base line” value (from here on “ACR increase, percentage”) was determined as 42±10% and the “isoprenaline-induced ACR in presence of compound” value was determined as 51±11 % HSBL. In the assay with isolated rat atria [2] (compound + isoprenaline 3×10^-6 M), the “maximum ACFmax in combination with isoprenaline” value is 25±5 % HSBL. Moreover, the “maximum ACFmin in combination with isoprenaline” value in the assay with isolated rat atria [2] (compound + isoprenaline 10^-6 M) was found to be 39 ±7 % HDBL. The “potentiation of the effect of isoprenaline on ACF” value with isolated rat atria [2] (compound added 20 min before isoprenaline) is recorded as “about 2.86 fold”. Besides, in the assay on isolated rat atria [2] (compound alone, 100 μM, 20 min), the “ACFmax within 20 min” value is 11±6 % HSBL and the “ACFmin within 20 min” value was found to be 16±6 % HDBL. In addition, in the assay on isolated rat atria [2] (compound alone, 100 μM), the “ACFmax at the beginning of adding the compound” value is given as 24±9 % HSBL and the “ACFmin at the beginning of adding the compound (initial decrease)” value is 9±4 % HDBL.
`CC(C)NCC(O)c1ccc(O)c(O)c1` (stereo not shown) [isoprenaline, isoprenaline hydrochloride]: in the assay on isolated rat atria [1] (setting [3]), the “ACR (% increase baseline)” value amounted to 68±12 % increase baseline. The “threshold concentration for ACR increase” value in the assay on isolated rat atria [1] (isoprenaline alone) is given as 10^-10 M. For the same compound, the “ACF (% increase baseline)” value in the assay with isolated rat atria [2] (setting [3]) is recorded as 14±6 % increase baseline. For the same compound, the “threshold concentration of ACFmax curve” value with isolated rat atria [2] (isoprenaline alone) is 10^-10 M. In addition, the “maximum ACFmax” value in the assay on isolated rat atria [2] (isoprenaline alone, 3×10^-8 M) was 21 % HSBL. Besides, in the assay on isolated rat atria [2] (isoprenaline alone, 10^-6 M), the “ACF maximum, higher than systolic base line (HSBL)” value amounted to 14±6 % HSBL and the “ACFmin, higher than diastolic base line (HDBL)” value is listed as 10.23±5 % HDBL. Moreover, the “threshold concentration for ACF increase” value with isolated rat atria [2] (isoprenaline alone, cumulative concentrations) is given as 10^-10 M.
As for `Cc1cc(=O)[nH]c2ccc(OCCCC(=O)N3CCC(C)CC3)cc12` [mc2, 6-(4-(4-methylpiperidin-1-yl)-4-oxobutoxy)-4-methylquinolin-2(1H)-one], the “ACR (% increase baseline)” value in the assay with isolated rat atria [1] (10 μM mc2 + 1 μM isoprenaline) stood at 50±10 % increase baseline. The “ACR (% increase baseline)” value in the assay with isolated rat atria [1] (100 μM mc2 + 1 μM isoprenaline) was determined as 6±7 % increase baseline. The “ACR increase, percentage” value in the assay with isolated rat atria [1] is “did not change”. Besides, in the assay with isolated rat atria [2] (10 μM mc2 + 1 μM isoprenaline), the “ACF (% increase baseline)” value is 3±1 % increase baseline. The “ACF (% increase baseline)” value in the assay with isolated rat atria [2] (100 μM mc2 + 1 μM isoprenaline) worked out at 60±5 % increase baseline. Also, in the assay with isolated rat atria [2] (compound alone, 100 μM, 20 min), the “ACF reached in 20 min” value was determined as 40±7 % HSBL and the “ACFmin within 20 min” value worked out at 36±6 % HDBL. In the assay with isolated rat atria [2] (compound alone, 100 μM, at addition), the “ACF change when compound was added (initial)” value is -1.76%. Besides, in the assay on isolated rat atria [2] (compound alone, 100 μM), the “ACFmax at the beginning of adding the compound” value is reported as “increased continuously from the beginning” and the “ACFmin at the beginning of adding the compound (initial decrease)” value was -6 % HDBL. Further, the “isoprenaline-augmented ACF in presence of compound” value with isolated rat atria [2] (isoprenaline 10^-6 M + compound 10^-5 M) is 3±1 % HSBL. Further, at PDE3A, the IC50 (usually the concentration that inhibits the measured activity by half) came out at 2000 nM.
As for `Cc1cc(=O)[nH]c2ccc(OCCCC(=O)N3CCC(O)CC3)cc12` [mc3, 6-(4-(4-hydroxypiperidin-1-yl)-4-oxobutoxy)4-methylquinolin-2(1H)-one], the “effect on isoprenaline concentration-response curve (ACR)” value in the assay with isolated rat atria [1] (setting [4]) is “did not make any significant changes”. In addition, the “ACR increase, percentage” value in the assay on isolated rat atria [1] is on record as “did not change”. Moreover, in the assay with isolated rat atria [2] (setting [4]), the “effect on isoprenaline concentration-response curve (ACF)” value was “did not change”. The “ACF increase, percentage over the base line” value with isolated rat atria [2] (compound alone, 100 μM) is recorded as “did not change”. For the same compound, the IC50 against PDE3A was 1000 nM.
Regarding `Cc1cc(=O)[nH]c2ccc(OCCCC(=O)N3CCCC3)cc12` [mc6, 6-(4-oxo-4-(pyrrolidin-1-yl)butoxy)-4-methylquinolin-2(1H)-one], in the assay with isolated rat atria [1], the “ACR increase, percentage” value came out at 65±6% and the “isoprenaline-induced ACR in presence of compound” value came to 91±6 % HSBL. In addition, the “ACF increase, percentage over the base line” value in the assay with isolated rat atria [2] (compound alone, 100 μM) is on record as 11±4%.
